Most compounds without a hit are left out; they make up all but 1.5% or so of the library.
RAD52 inh: RAD52 (human) annealing inhibition; P43351; recombinant RAD52 DNA annealing, FRET fluorescence; inhibition, % at 18.7 µM; 360,000 compounds, 0.46% hits;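 active = every replicate showing at least 50% inhibition; inconclusive = mean inhibition at least 50% but not in every replicate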
S100A4 inh HTS: blocks human S100A4 binding to myosin IIA peptide; S100A4/TAMRA-MyoIIA peptide fluorescence polarization; inhibition, % at 10.7 µM; 360,000 compounds, 0.14% hits; AID 652163;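 active = mean inhibition of at least 70% across replicates, with every replicate also reaching that level; inconclusive = mean inhibition reaches 70% but some replicates fall short; inactive = mean inhibition below 70%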
Target sequence (P26447 whole entry, looked up): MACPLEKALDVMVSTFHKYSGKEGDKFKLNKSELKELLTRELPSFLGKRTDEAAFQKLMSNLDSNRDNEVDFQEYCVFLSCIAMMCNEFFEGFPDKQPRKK
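Compound dosing: one dose per compound; test system: human S100A4 monomer with TAMRA-labelled myosin IIA peptide; probe or stimulus: TAMRA-labelled myosin IIA heavy-chain peptide probe, 5 nM; medium: HEPES buffer with Ca2+, pH 7.2; schedule: 5 min incubation before reading; benchmarks: neutral control DMSO, positive control TFP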
AF4-AF9 inh: blocks AF4 peptide binding to human AF9. inhibition, % at 10 µM. AlphaScreen, biotin-AF4 peptide binding to FLAG-AF9. 350,000 compounds, 0.47% hits. AID 651704;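 active = every replicate reaching a set inhibition limit, whatever the replicate mean, cut at about 25% in these data; inconclusive = mean inhibition reaches that limit but some replicates miss it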;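 also: 0% = plate neutral control median and 100% = total signal loss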
dFosB act-1: enhances mouse delta FosB homodimer DNA binding; P13346; purified delta FosB, TAMRA-CDK5 oligo fluorescence polarization; percent of positive-control signal above neutral wells; activation, % at 25 µM; 340,000 compounds, 0.99% hits; AID 493131;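 active = mean activation above about 17%, with every replicate also reaching it, limit read from the data, passing the limit was not always enough; inconclusive = only one of the two conditions met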
Target sequence (P13346 whole entry, looked up): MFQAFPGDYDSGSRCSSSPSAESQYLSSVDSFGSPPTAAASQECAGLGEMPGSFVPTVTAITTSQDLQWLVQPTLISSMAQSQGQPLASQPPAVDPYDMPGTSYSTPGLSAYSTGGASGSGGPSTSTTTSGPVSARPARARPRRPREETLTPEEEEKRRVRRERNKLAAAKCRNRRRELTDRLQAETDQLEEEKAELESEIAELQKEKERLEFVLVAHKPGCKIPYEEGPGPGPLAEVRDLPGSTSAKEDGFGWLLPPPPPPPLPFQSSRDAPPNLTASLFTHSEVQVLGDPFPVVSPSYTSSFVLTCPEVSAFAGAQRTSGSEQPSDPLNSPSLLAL
RAD54 branch: RAD54 (human) branch migration inhibition; Q92698; RAD54 Holliday junction branch migration, FAM/BHQ fluorescence; inhibition, % at 10.4 µM; 360,000 compounds, 0.14% hits; AID 602329;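 active = mean normalized replicate activity at least 40 and at least half of replicates scoring 40 or more; inconclusive = only one of the two criteria met; inactive = mean below 40 and under half of replicates reaching 40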;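 also: 0% = median of neutral control wells and 100% = median of positive control wells; inhibitors cause a drop in the FAM fluorescence signal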
dFosB act-2: enhances mouse delta FosB homodimer binding to DNA; 2,400 tested, under 10 active; activation, % at 24.9 µM; shares compounds with dFosB act-1; purified delta FosB, TAMRA-CDK5 oligo fluorescence polarization; normalised: neutral wells 0, positive control 100; AID 588690;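 active = highest replicate activation at or above 34% and every replicate reaching that threshold; inconclusive = meets only one of the two criteria; inactive = meets neither criterion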;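 also: higher polarization means more probe DNA bound by delta FosB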
Rad54 DNA ctr: binds DNA, flagging false Rad54 inhibitor hits | Acridine orange-DNA displacement, fluorescence polarization, 20 min | AID 651673 | AC50, µM (top dose mostly 35 µM), for the others: top-dose activity change, negative = DNA binding | shares compounds with RAD54 branch | 460 compounds, 8% hits;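 active = signal drop giving an AC50 within twice the top valid tested concentration of each sample, actives reach about 35 µM in these data; inactive = activity opposite to expected, plus the rest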;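 also: polarization loss reports compound binding to salmon sperm DNA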
AlphaScreen intf: AlphaScreen signal interference counter-screen hit; shares compounds with AF4-AF9 inh; 530 compounds, 45% hits; AID 720494; signal luminescence; AC50, µM (titrated, usually from 12 µM), inactives show at the highest dose activity change, negative = inhibition; cut-off not given, nearly all actives have AC50 up to about 14 µM
DNA binder FP: binds DNA, flagging false RAD52 inhibitor hits. shares compounds with RAD52 inh. Salmon sperm DNA/acridine orange FP displacement, DNA binding. AC50, µM. 1,000 compounds, 8% hits. AID 652128;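 active = fitted half-maximal concentration for signal loss at or below twice the highest dose tested, in every separate run, actives reach about 64 µM in these data; inconclusive = runs disagree, or flat partial signal loss, or poor fit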
An asterisk follows results filed as active; i = inactive; ? = inconclusive; / = not tested or not shown.

SMILES | RAD52 inh | S100A4 inh HTS | AF4-AF9 inh | dFosB act-1 | RAD54 branch | dFosB act-2 | DNA binder FP | others
Nc1nc(N)c2c(ccc3nccc32)[nH]1 | 77.2* | 5.2 | 3.4 | 35.7* | 61.8* | -6.8 | i | Rad54 DNA ctr=-14.3%
Cc1ccccc1S(=O)(=O)NCC[C@@H]1CC[C@H](NC(=O)C2CCC2)[C@H](CO)O1 | 8.1 | 2.2 | -3.1 | / | -1.1 | / | /
C[C@H](CO)N1C[C@H](C)[C@H](CN(C)C(=O)Cc2ccccc2)Oc2ncc(C#CCN(C)C)cc2C1=O | / | / | -2.5 | / | / | / | /
Cc1ccc2nc3c(c(Nc4ccc5c(c4)OCCO5)c2c1)CCC3 | 46.9 | -3.7 | 22.3 | 29.8* | 60.5* | 1.7 | / | Rad54 DNA ctr=-2.8%
CCCCN(CC)CCNC(=S)Nc1ccc2nc(N3CCN(C)CC3)cc(C)c2c1 | 59.6* | -0.8 | 9.7 | 20.8* | 55.4* | -2.9 | i | Rad54 DNA ctr=6.5%
CCN(CC)CCN(C(=O)c1ccc(C(=O)c2ccccc2)cc1)c1nc2c(OC)cccc2s1 | 60.9* | 5.3 | 26.6* | 33.4* | 11.6 | 5.6 | i
C#CCOCCOCCOCCNc1nc(N2CCN(C(=O)[C@H](CCCN=C(N)N)n3cc(C(N)[C@@H](C)CC)nn3)CC2)nc(N2CCN(C(=O)[C@H](CCCCN)n3cc([C@@H](N)[C@H](C)CC)nn3)CC2)n1 (stereo partly specified) | 62.9* | -0.7 | 46.1* | 35.7* | 3.8 | -0.1 | i | AlphaScreen intf=-9.7%
C#CCOCCOCCOCCNc1nc(N2CCN(C(=O)[C@H](CCCCN)n3cc(CN)nn3)CC2)nc(N2CCN(C(=O)[C@H](CCCCN)n3cc([C@@H](N)[C@H](C)CC)nn3)CC2)n1 | 72.1* | -7.8 | 64.2* | 42.8* | 79.2* | -0.7 | 37.2µM*
C[N+](C)(C)CC(=O)N/N=C/c1c2ccccc2cc2ccccc12 | 94.3* | 4.4 | 5.5 | 30.9* | 91.9* | 1.0 | 55.2µM*
C[C@@H]1CCCCO[C@@H](CN(C)C(=O)Nc2cccc3ccccc23)[C@@H](C)CN([C@H](C)CO)C(=O)c2cc(NC(=O)C3CCCCC3)ccc2O1 | -0.2 | 9.4 | 0.5 | / | 6.7 | / | /
CCN1CCN(C2=C(NS(=O)(=O)c3ccc(Br)cc3)C(=O)c3ccccc3C2=O)CC1 | -3.4 | -0.8 | 14.0 | -5.4 | -0.8 | / | /
O=C(C1CCC1)N1CC2(C1)[C@H](c1ccccc1)[C@H](CO)N2CCC(F)(F)F | -0.9 | 8.2 | -3.2 | / | / | / | /
CN(C)CCSc1nc(N)c2c3c(sc2n1)CN(C)CC3 | / | / | / | 25.4* | 74.9* | 2.2 | / | Rad54 DNA ctr=-13.2%
CC1(C)CC(N=c2cc(-c3ccccc3)oc3ccc(Cl)cc23)CC(C)(C)N1 | 100.6* | -2.5 | 19.0 | 40.5* | / | -2.6 | 16.9µM*
CCOc1ccc2c(C)nc(NC3=NC(C)(C)C=C(C)N3)nc2c1 | 91.1* | -4.0 | / | 25.6* | 39.0 | ? | i
O=C(C[C@H]1CC[C@@H]2[C@H](COC[C@H](O)CN2C(=O)Cc2ccccc2)O1)NC1CCCC1 | -2.1 | -1.3 | -8.1 | / | -1.5 | / | /
Cc1ccc(NC(=S)N/N=C/c2ccc([N+](=O)[O-])s2)cc1 | 0.7 | -8.3 | ? | 5.1 | -2.8 | / | / | AlphaScreen intf=-17.7%
COc1ccc(Nc2cc(C)nc3ccc(OC)cc23)cc1 | 55.5* | -1.8 | -9.1 | 33.9* | 64.0* | 3.2 | i | Rad54 DNA ctr=3.5%
O=C(c1ccccc1)N1CC[C@@H]2[C@H]1c1cc(C#CC3CCCCC3)ccc1N[C@@H]2CO | -18.2 | -24.2 | 3.1 | / | / | / | /
O=C(C[C@H]1CC[C@@H]2[C@H](COC[C@H](O)CN2Cc2nccs2)O1)NCc1ccc(Cl)cc1 | -0.1 | -4.6 | -1.7 | / | 2.6 | / | /
O=C(CN(Cc1ccccc1)C(=O)CCC(=O)Nc1nccs1)NCc1ccc(F)cc1 | -5.4 | -4.5 | 1.1 | -2.7 | 7.5 | / | /
COc1cc2c(cc1OC)-c1cc3ccc(OC)c(OC)c3c[n+]1CC2 | 79.7* | 6.1 | 3.7 | 28.1* | 59.9* | -3.0 | i
COc1ccc(NC(=O)N(C)C[C@H]2Oc3ccc(NC(=O)Nc4ccc(C(F)(F)F)cc4)cc3C(=O)N([C@@H](C)CO)C[C@H]2C)cc1 | / | / | / | / | 23.7 | / | /
COc1cc(OC)c2c(-c3ccccc3)cc(=O)oc2c1C(CCN1CCCC1)c1ccc2c(c1)OCO2 (stereo unspecified) | -41.9 | -1.6 | 29.3* | 19.3* | -8.4 | 1.8 | / | AlphaScreen intf=-27.2%
C(=C\c1ccncc1)/c1ccncc1 | -3.0 | -3.8 | 21.5 | -11.2 | / | / | / | AlphaScreen intf=-18.7%
SMILES | RAD52 inh | S100A4 inh HTS | AF4-AF9 inh | dFosB act-1 | RAD54 branch | dFosB act-2 | DNA binder FP | others
CCOC(=O)c1c(NC(=O)C(NCCN(C)C)c2ccccc2)sc2c1CCCC2 (stereo unspecified) | 63.5* | -2.4 | 28.8* | 34.1* | 16.3 | ? | i
COc1ccc(CN(C)C[C@H]2OCCCC[C@H](C)Oc3ccc(NC(=O)Nc4ccccc4)cc3C(=O)N([C@@H](C)CO)C[C@@H]2C)cc1 | / | / | / | / | -3.4 | / | /
COc1cc2[nH]c(=O)c(C(=O)NCCCN3CCOCC3)c(O)c2cc1OC | 66.8* | -1.1 | -1.7 | 33.1* | / | 1.8 | i
COc1cccc(-c2c(C(=O)N/N=C/c3sccc3C)nnn2-c2nonc2N)c1 | -17.7 | -7.2 | 0.0 | 12.4 | -6.3 | / | /
COc1ccc(CNC(=O)c2c(O)c3cc(OC)c(OC)cc3[nH]c2=O)cc1OC | -7.9 | -16.0 | -3.3 | ? | -3.1 | / | /
CC(C)C(=O)Nc1ccc(-c2ccc3nncn3n2)cc1 | -18.9 | 20.4 | 0.7 | -8.6 | / | / | /
OC(CN1CCCCC1)Cn1c2ccccc2c2cc(Br)ccc21 (stereo unspecified) | 57.5* | -12.4 | 11.3 | 39.8* | 44.6 | 1.7 | i
C[C@@H]1CN([C@H](C)CO)C(=O)c2cccc(NS(=O)(=O)c3cccs3)c2O[C@H]1CN(C)C(=O)Nc1ccc2c(c1)OCO2 | 4.0 | 2.2 | -2.5 | / | 6.3 | / | /
COc1ccc(NC(=S)NC(NC(=O)/C=C/c2ccccc2)C(Cl)(Cl)Cl)cc1 (stereo unspecified) | / | / | / | 13.4 | 6.8 | / | /
COc1cc2ccccc2cc1C(=O)N(CCN(C)C)c1nc2c(C)cccc2s1 | 54.7* | -0.2 | 15.4 | 28.6* | 5.1 | 5.6 | i
O=C(CSc1nnc(SCc2ccc(Cl)cc2)s1)N/N=C/c1c[nH]c2ccccc12 | / | / | / | 37.8* | / | 4.6 | /
O=C(NCCN1CCCC1)c1ccc(Cn2c(=S)[nH]c3cc4c(cc3c2=O)OCO4)cc1 | / | / | / | 24.7* | 8.4 | -1.9 | /

Compound activity from PubChem BioAssay.
